Reference: ChEMBL document CHEMBL4725283, “Selective Peptidomimetic Inhibitors of NTMT1/2: Rational Design, Synthesis, Characterization, and Crystallographic Studies” (J Med Chem, 2020)
Calls of active or inactive are those of the source. No cut-off for these calls is given here.

Experiments:
[1] = biological target: T1, Histone-lysine N-methyltransferase EHMT2 (Homo sapiens, UniProt Q96KQ7); experiment: Inhibition of human His-tagged G9a (913 to 1193 residues) expressed in Escherichia coli BL21-CodonPlus(DE3)-RIL using H3-21 peptide as substrate preincubated for 10 mins in presence of SAM followed by substrate addition by fluorescence assay
T1 sequence (Q96KQ7 whole entry): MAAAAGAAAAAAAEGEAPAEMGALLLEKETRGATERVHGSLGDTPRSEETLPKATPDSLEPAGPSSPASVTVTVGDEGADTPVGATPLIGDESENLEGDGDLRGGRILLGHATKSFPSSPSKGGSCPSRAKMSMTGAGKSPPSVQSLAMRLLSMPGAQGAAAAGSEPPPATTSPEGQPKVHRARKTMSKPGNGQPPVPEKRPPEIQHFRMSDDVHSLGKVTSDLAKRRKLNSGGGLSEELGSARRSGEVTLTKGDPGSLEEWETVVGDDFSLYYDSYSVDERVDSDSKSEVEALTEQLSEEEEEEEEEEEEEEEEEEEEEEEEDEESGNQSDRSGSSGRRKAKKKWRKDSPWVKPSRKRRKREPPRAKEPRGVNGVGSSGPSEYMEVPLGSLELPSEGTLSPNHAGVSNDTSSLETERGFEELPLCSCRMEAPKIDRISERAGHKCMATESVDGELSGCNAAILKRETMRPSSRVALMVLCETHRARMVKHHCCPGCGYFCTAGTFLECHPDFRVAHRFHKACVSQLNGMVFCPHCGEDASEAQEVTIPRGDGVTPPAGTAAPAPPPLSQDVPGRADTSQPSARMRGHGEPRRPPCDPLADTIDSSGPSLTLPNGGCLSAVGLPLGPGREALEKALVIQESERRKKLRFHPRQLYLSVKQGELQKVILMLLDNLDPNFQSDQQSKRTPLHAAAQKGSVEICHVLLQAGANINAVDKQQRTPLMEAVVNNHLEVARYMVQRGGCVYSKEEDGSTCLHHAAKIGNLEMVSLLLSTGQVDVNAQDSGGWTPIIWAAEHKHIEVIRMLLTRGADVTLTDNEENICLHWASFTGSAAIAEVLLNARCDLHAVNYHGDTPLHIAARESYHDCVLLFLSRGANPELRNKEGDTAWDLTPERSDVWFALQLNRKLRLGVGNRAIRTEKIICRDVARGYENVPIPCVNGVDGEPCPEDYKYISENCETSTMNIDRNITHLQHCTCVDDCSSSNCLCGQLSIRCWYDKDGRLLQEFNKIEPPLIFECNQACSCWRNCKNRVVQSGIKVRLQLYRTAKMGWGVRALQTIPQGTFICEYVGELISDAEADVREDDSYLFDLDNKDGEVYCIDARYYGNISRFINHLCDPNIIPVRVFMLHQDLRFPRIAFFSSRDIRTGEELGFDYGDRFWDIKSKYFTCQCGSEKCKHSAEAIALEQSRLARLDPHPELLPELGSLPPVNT

[2] = biological target: Protein arginine N-methyltransferase 1 (Rattus norvegicus, UniProt Q63009); experiment: Inhibition of rat His6-tagged PRMT1 expressed in Escherichia coli BL21(DE3) using H4-21 peptide as substrate preincubated for 10 mins in presence of SAM followed by substrate addition by fluorescence assay
Protein arginine N-methyltransferase 1, sequence (Q63009 whole entry, the tested form may be a part): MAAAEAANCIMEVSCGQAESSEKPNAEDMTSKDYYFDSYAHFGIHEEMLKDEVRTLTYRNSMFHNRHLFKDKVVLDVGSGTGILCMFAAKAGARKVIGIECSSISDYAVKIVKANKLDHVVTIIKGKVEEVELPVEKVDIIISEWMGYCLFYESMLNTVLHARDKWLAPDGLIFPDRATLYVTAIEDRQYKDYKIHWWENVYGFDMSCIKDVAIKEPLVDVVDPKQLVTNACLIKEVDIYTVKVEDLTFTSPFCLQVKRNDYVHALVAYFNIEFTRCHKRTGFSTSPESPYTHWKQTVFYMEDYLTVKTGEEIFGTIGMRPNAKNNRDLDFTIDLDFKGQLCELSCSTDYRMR

[3] = biological target: T2, N-terminal Xaa-Pro-Lys N-methyltransferase 1 (Homo sapiens) (UniProt Q9BV86); experiment: Competitive inhibition of recombinant human full-length His6-tagged NTMT1 (1 to 222 residues) expressed in Escherichia coli BL21-CodonPlus(DE3)-RIL competent cells pre-incubated for 10 mins in presence of fixed SAM and SAHH before varying levels of RCC1-6 addition and measured after 15 mins by fluorescence based SAHH-coupled assay; conditions: time 25.0 min
T2 sequence (whole entry): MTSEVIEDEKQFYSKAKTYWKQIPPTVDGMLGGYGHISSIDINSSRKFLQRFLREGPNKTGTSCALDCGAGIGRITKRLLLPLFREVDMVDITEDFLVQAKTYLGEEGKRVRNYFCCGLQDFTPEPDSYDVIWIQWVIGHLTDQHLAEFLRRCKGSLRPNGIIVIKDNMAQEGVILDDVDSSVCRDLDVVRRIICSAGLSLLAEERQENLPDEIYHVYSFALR
Procedure, shortened: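 After 10 min at 37 °C, started with RCC1-6 at 0.5, 1, 1.5, 2, 4 or 8 µM. Read Ex 370/Em 500 nm for 15 min at 37 °C. Triplicate IC50 at each level plotted against [RCC1-6]/Km.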

Homo sapiens [4] = species: Homo sapiens; experiment: Selectivity for human NTMT1 over human SUV420H1TV2 at 100 uM
Procedure, shortened: (§1)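 Single-point panel screen against 41 PKMTs, PRMTs, DNMTs and NTMT1/2. Each compound was tested at 100 µM, in duplicate (n=2).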

Homo sapiens [5] = species: Homo sapiens; experiment: Selectivity for human NTMT1 over human DNMT1 at 100 uM
Procedure, shortened: (§2)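 Panel of 41 PKMTs, PRMTs, DNMTs and NTMT1/2, tested at 100 µM compound in duplicate (n=2).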

Homo sapiens [6] = species: Homo sapiens; experiment: Selectivity for human NTMT1 over human EZH2 complex at 100 uM; procedure, shortened: as §2
Homo sapiens [7] = species: Homo sapiens; experiment: Selectivity for human NTMT1 over human G9a at 100 uM; procedure, shortened: as §2
Homo sapiens [8] = species: Homo sapiens; experiment: Selectivity for human NTMT1 over human GLP at 100 uM; procedure, shortened: as §2
Homo sapiens [9] = species: Homo sapiens; experiment: Selectivity for human NTMT1 over human MLL1 complex at 100 uM; procedure, shortened: as §2
Homo sapiens [10] = species: Homo sapiens; experiment: Selectivity for human NTMT1 over human MLL2 complex at 100 uM; procedure, shortened: as §2
Homo sapiens [11] = species: Homo sapiens; experiment: Selectivity for human NTMT1 over human MLL3 complex at 100 uM; procedure, shortened: as §2
Homo sapiens [12] = species: Homo sapiens; experiment: Selectivity for human NTMT1 over human NSD2 E1099K mutant at 100 uM; procedure, shortened: as §2
Homo sapiens [13] = species: Homo sapiens; experiment: Selectivity for human NTMT1 over human PRDMT3 at 100 uM; procedure, shortened: as §2
Homo sapiens [14] = species: Homo sapiens; experiment: Selectivity for human NTMT1 over human PRDMT7 at 100 uM; procedure, shortened: as §2
Homo sapiens [15] = species: Homo sapiens; experiment: Selectivity for human NTMT1 over human SET1b complex at 100 uM; procedure, shortened: as §2
Homo sapiens [16] = species: Homo sapiens; experiment: Selectivity for human NTMT1 over human SMYD1 at 100 uM; procedure, shortened: as §2
Homo sapiens [17] = species: Homo sapiens; experiment: Selectivity for human NTMT1 over human SMYD2 at 100 uM; procedure, shortened: as §2
Homo sapiens [18] = species: Homo sapiens; experiment: Selectivity for human NTMT1 over human SUV39H1 at 100 uM; procedure, shortened: as §1
Homo sapiens [19] = species: Homo sapiens; experiment: Selectivity for human NTMT2 over human ASH1L at 100 uM; procedure, shortened: as §1
Homo sapiens [20] = species: Homo sapiens; experiment: Selectivity for human NTMT2 over human DNMT3b/3L at 100 uM; procedure, shortened: as §1
Homo sapiens [21] = species: Homo sapiens; experiment: Selectivity for human NTMT2 over human EZH2 complex Y641F mutant at 100 uM; procedure, shortened: as §1
Homo sapiens [22] = species: Homo sapiens; experiment: Selectivity for human NTMT2 over human G9a at 100 uM; procedure, shortened: as §1
Homo sapiens [23] = species: Homo sapiens; experiment: Selectivity for human NTMT2 over GST-tagged human METTL21A at 100 uM; procedure, shortened: as §1
Homo sapiens [24] = species: Homo sapiens; experiment: Selectivity for human NTMT2 over human MLL1 complex at 100 uM; procedure, shortened: as §1
Homo sapiens [25] = species: Homo sapiens; experiment: Selectivity for human NTMT2 over human NSD2 E1099K mutant at 100 uM; procedure, shortened: as §1
Homo sapiens [26] = species: Homo sapiens; experiment: Selectivity for human NTMT2 over human NSD3 at 100 uM; procedure, shortened: as §1
Homo sapiens [27] = species: Homo sapiens; experiment: Selectivity for human NTMT2 over human PRDM9 at 100 uM; procedure, shortened: as §1
Homo sapiens [28] = species: Homo sapiens; experiment: Selectivity for human NTMT2 over human SET8 at 100 uM; procedure, shortened: as §1

In the case of N=C(N)NCCC[C@H](NC(=O)[C@H](CCCCN)NC(=O)[C@@H]1CCCN1C(=O)Cc1ccc(O)cc1)C(N)=O, the IC50 [1] is reported as greater than 100 µM, the IC50 [2] is reported as greater than 100 µM and the inhibition [3] is reported as “Active”. For the same molecule, the Selectivity ratio (Homo sapiens [4]) was greater than 100, the Selectivity ratio (Homo sapiens [5]) was greater than 100 and the Selectivity ratio (Homo sapiens [6]) was greater than 100. It also gave a Selectivity ratio (Homo sapiens [7]) greater than 100, a Selectivity ratio (Homo sapiens [8]) greater than 100 and a Selectivity ratio (Homo sapiens [9]) greater than 100. The Selectivity ratio (Homo sapiens [10]) was greater than 100, the Selectivity ratio (Homo sapiens [11]) was greater than 100 and the Selectivity ratio (Homo sapiens [12]) was greater than 100. For the same molecule, the Selectivity ratio (Homo sapiens [13]) was greater than 100, the Selectivity ratio (Homo sapiens [14]) was greater than 100 and the Selectivity ratio (Homo sapiens [15]) was greater than 100. It also gave a Selectivity ratio (Homo sapiens [16]) greater than 100, a Selectivity ratio (Homo sapiens [17]) greater than 100 and a Selectivity ratio (Homo sapiens [18]) greater than 100. For the same molecule, the Selectivity ratio (Homo sapiens [19]) was greater than 100, the Selectivity ratio (Homo sapiens [20]) was greater than 100 and the Selectivity ratio (Homo sapiens [21]) was greater than 100. It also gave a Selectivity ratio (Homo sapiens [22]) greater than 100, a Selectivity ratio (Homo sapiens [23]) greater than 100 and a Selectivity ratio (Homo sapiens [24]) greater than 100. The Selectivity ratio (Homo sapiens [25]) was greater than 100, the Selectivity ratio (Homo sapiens [26]) was greater than 100 and the Selectivity ratio (Homo sapiens [27]) was greater than 100. The Selectivity ratio (Homo sapiens [28]) was greater than 100.
